Active and inactive are the calls of the source. No cut-off for these calls is given here.
How the values were obtained:
[1] = target: Voltage-gated inwardly rectifying potassium channel KCNH2 (Homo sapiens, UniProt Q12809); assay: Inhibition of tracer Red binding to human ERG expressed in membranes up to 10 uM after 3 hrs by fluorescence polarization assay
[2] = Tmax in C57BL/6J mouse brain at 20 mg/kg, po by LC-MS/MS analysis; format: ADME, organism-based
Outline: (§1)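 Male C57BL/6J mice (6-8 weeks, 20 ± 5 g) fasted overnight (12-16 h) got a single 20 mg/kg oral dose as 2.5 mg/mL suspension in 1% w/v gum acacia; n=5 per time point. Serum and brain (PBS homogenate 1:6 w/v) sampled up to 24 h. Parent and demethylated metabolite quantified by LC-MS/MS after liquid-liquid extraction (C18, MRM, phenacetin internal standard; linear 0.25-200 ng/mL). Two-compartment open model fit.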

[3] = AUClast in C57BL/6J mouse serum assessed as 4-(2-Amino-8-methyl-5,6,7,8-tetrahydroquinazolin-4-yl)phenol level at 20 mg/kg, po by LC-MS/MS analysis; format: ADME, organism-based; design: dose 20 mg/kg, time 0 - last, route oral; conditions: in vivo
Outline: (§2)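 Male C57BL/6J mice, 6-8 weeks, 20 ± 5 g, fasted overnight (12-16 h), n = 5 per time point. Single 20 mg/kg oral dose given by feeding needle as a 2.5 mg/mL suspension in 1% w/v gum acacia and water. Serum and brain (homogenized 1:6 w/v in PBS) sampled up to 24 h. Liquid-liquid extraction, then LC-MS/MS in positive MRM mode with phenacetin as internal standard. Linear range 0.25-200 ng/mL. Non-compartmental and compartmental analysis.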

[4] = target: Free fatty acid receptor 1 (Homo sapiens) (UniProt O14842); assay: Antagonist activity at GPR40 (unknown origin) expressed in HEK293 cells harboring luc2P/NFAT-RE plasmid at 10 uM after 6 to 8 hrs by luciferase reporter gene assay; format: cell-based
Outline: (§3)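 NFAT-RE luciferase assay in HEK293T cells transiently co-transfected with luc2P/NFAT-RE plasmid and receptor plasmid. Cells plated in DMEM and incubated overnight at 37 °C, 5% CO₂. Compounds and reference ligands applied for 6-8 h. Luciferase read after adding Bright-Glo substrate (1 mg/ml final).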

[5] = Half life in C57BL/6J mouse serum at 20 mg/kg, po by LC-MS/MS analysis; format: ADME, organism-based; outline: as §1
Mus musculus [6] = assay: Anti-obesity activity in high fat diet-induced obese C57BL/6J mouse model assessed as reduction in body weight at 10 to 20 mg/kg, po; format: functional, organism-based; conditions: TDE = time-dependent effect
[7] = Drug level in C57BL/6J mouse brain at 4 hrs post-dose by equilibrium dialysis method; format: ADME, tissue-based; conditions: in vivo
Outline: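 Unbound brain level derived from brain concentration after 20 mg/kg oral dose, multiplied by unbound fraction from brain-homogenate equilibrium dialysis; given at Cmax and at 4 h.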

[8] = Cmax in C57BL/6J mouse brain at 20 mg/kg, po by LC-MS/MS analysis; format: ADME, organism-based; design: dose 20 mg/kg, route oral; conditions: in vivo; outline: as §1
Mus musculus [9] = assay: Anti-obesity activity in high fat diet-induced obese C57BL/6J mouse model assessed as change in body weight at 10 mg/kg, po measured after 6 weeks (reference value: 3.86 +/- 0.99 g); format: functional
Outline: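 Male C57BL/6J mice (6–8 weeks, 22–25 g) on high-fat diet, with a normal-chow group included. Daily chronic oral dosing against vehicle for six weeks. Percent body weight change followed over the treatment days, and net body weight change taken at six weeks. n=5-6 per group. Two-way ANOVA, or one-way ANOVA with Newman-Keuls test.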

Mus musculus [10] = assay: Anti-obesity activity in 16 hrs fasted db/db-induced obese C57BL/6J mouse model assessed as change in blood TG level at 20 mg/kg, po measured after 6 weeks; format: functional, organism-based
[11] = Apparent volume of distribution in C57BL/6J mouse brain at 20 mg/kg, po by LC-MS/MS analysis; format: ADME, organism-based; outline: as §1
Mus musculus [12] = assay: Anti-obesity activity in 16 hrs fasted high fat diet-induced obese C57BL/6J mouse model assessed as change in blood glucose level at 10 to 20 mg/kg, po treated prior to glucose addition measured after 15 to 120 mins by IPGTT; format: functional, organism-based
Outline: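 Mice fasted 16 h; baseline tail-vein glucose read by glucometer. Glucose given i.p. at 2 g/kg (C57BL/6J) or 1 g/kg (db/db).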

Mus musculus [13] = assay: Anti-obesity activity in high fat diet-induced obese C57BL/6J mouse model assessed as change in body weight at 20 mg/kg, po measured after 6 weeks (reference value: 3.86 +/- 0.99 g); format: functional
[14] = target: Kappa-type opioid receptor (Homo sapiens) (UniProt P41145); assay: Antagonist activity at Gi-coupled KOR (unknown origin) expressed in HEK293T cells assessed as reduction in histamine-induced inhibition of forskolin-stimulated cAMP accumulation preincubated for 10 to 15 followed by histamine addition for 10 mins and subsequent forskolin-stimulation by Glo-sensor assay; format: functional, cell-based
Mus musculus [15] = assay: Anti-obesity activity in high fat diet-induced obese C57BL/6J mouse model assessed as reduction in body fat mass at 10 mg/kg, po measured after 6 weeks relative to control by NMR-based magnetic resonance imaging analysis; format: functional
Outline: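 Male C57BL/6J mice on high-fat diet dosed orally for six weeks against a vehicle-treated high-fat diet group and a chow group. Body composition (fat mass, lean mass, % body fat) measured by EchoMRI live scanning. n=5-6. One-way ANOVA with Newman-Keuls test.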

[16] = target: Free fatty acid receptor 1 (Homo sapiens) (UniProt O14842); assay: Agonist activity at GPR40 (unknown origin) expressed in HEK293 cells harboring luc2P/NFAT-RE plasmid at 10 uM after 6 to 8 hrs by luciferase reporter gene assay; format: cell-based; outline: as §3
[17] = Tmax in C57BL/6J mouse brain assessed as 4-(2-Amino-8-methyl-5,6,7,8-tetrahydroquinazolin-4-yl)phenol level at 20 mg/kg, po by LC-MS/MS analysis; format: ADME, organism-based; conditions: in vivo; outline: as §1
Mus musculus [18] = assay: Anti-obesity activity in high fat diet-induced obese C57BL/6J mouse model assessed as change in HDL level at 10 to 20 mg/kg, po measured after 6 weeks; format: functional, organism-based
Outline: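 At the end of treatment (six weeks HFD, four weeks db/db), mice euthanized with avertin 350 mg/kg. Blood taken by cardiac puncture into 3.8% sodium citrate. Plasma separated at 4000 rpm and stored at -80 °C. TG, TC, HDLc and LDLc measured on a bio-analyzer.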

[19] = AUClast in C57BL/6J mouse serum at 20 mg/kg, po by LC-MS/MS analysis; format: ADME, organism-based; design: dose 20 mg/kg, route oral, time 0 - last; outline: as §2
[20] = target: D(1A) dopamine receptor (Homo sapiens) (UniProt P21728); assay: Agonist activity at Gs-coupled D1 receptor (unknown origin) expressed in HEK293T cells assessed as inhibition of forskolin-stimulated cAMP accumulation preincubated for 10 to 15 followed by forskolin-stimulation by Glo-sensor assay; format: functional, cell-based
[21] = Cmax in C57BL/6J mouse serum assessed as 4-(2-Amino-8-methyl-5,6,7,8-tetrahydroquinazolin-4-yl)phenol level at 20 mg/kg, po by LC-MS/MS analysis; format: ADME, organism-based; design: dose 20 mg/kg, route oral; conditions: in vivo; outline: as §1

Sequence of Free fatty acid receptor 1 (Homo sapiens) (O14842 whole entry): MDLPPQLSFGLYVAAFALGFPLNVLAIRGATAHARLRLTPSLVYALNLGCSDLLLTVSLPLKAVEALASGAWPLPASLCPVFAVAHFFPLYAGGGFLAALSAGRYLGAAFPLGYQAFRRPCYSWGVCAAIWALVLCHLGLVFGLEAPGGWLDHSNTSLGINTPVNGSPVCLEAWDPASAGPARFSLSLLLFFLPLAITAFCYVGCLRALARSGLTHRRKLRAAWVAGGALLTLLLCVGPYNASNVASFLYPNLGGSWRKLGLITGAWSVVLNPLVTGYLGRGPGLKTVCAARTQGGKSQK
Sequence of Voltage-gated inwardly rectifying potassium channel KCNH2 (Q12809 whole entry): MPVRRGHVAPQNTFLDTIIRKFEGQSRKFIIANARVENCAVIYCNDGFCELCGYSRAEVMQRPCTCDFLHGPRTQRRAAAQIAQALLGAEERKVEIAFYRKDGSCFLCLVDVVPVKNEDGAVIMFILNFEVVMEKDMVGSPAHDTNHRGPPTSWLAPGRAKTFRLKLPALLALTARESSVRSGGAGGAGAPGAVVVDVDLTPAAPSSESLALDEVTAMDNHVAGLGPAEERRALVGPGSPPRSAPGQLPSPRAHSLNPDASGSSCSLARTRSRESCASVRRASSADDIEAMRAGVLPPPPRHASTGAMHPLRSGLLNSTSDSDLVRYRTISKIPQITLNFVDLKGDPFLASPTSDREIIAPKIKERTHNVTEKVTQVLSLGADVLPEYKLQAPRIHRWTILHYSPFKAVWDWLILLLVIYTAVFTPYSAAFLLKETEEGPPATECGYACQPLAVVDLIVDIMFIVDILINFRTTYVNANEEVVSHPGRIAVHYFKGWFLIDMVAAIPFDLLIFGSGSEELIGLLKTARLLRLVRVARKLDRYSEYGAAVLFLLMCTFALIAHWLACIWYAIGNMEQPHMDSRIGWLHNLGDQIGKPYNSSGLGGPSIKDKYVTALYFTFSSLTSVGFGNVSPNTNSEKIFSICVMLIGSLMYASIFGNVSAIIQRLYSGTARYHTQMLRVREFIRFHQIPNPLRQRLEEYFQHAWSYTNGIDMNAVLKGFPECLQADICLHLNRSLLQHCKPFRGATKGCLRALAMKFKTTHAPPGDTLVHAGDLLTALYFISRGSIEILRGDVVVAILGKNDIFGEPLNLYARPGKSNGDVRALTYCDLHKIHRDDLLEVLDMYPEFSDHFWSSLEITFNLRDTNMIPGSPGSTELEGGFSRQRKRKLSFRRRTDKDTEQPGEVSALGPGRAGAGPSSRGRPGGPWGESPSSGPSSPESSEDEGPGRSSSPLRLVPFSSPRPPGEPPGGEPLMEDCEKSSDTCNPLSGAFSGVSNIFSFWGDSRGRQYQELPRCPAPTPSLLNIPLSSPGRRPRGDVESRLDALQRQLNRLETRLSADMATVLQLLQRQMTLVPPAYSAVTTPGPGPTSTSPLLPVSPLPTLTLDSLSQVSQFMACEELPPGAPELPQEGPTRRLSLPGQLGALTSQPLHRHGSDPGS
Sequence of Kappa-type opioid receptor (Homo sapiens) (P41145 whole entry): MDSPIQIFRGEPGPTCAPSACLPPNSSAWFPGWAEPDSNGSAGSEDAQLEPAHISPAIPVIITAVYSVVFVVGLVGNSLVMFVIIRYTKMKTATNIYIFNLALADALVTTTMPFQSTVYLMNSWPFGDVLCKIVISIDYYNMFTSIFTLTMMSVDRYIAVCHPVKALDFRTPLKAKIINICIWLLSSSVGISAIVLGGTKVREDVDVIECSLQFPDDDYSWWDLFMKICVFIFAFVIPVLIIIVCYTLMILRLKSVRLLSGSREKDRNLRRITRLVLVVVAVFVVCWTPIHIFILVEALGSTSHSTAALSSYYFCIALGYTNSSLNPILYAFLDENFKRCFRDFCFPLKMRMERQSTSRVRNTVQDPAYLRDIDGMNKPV
Sequence of D(1A) dopamine receptor (Homo sapiens) (P21728 whole entry): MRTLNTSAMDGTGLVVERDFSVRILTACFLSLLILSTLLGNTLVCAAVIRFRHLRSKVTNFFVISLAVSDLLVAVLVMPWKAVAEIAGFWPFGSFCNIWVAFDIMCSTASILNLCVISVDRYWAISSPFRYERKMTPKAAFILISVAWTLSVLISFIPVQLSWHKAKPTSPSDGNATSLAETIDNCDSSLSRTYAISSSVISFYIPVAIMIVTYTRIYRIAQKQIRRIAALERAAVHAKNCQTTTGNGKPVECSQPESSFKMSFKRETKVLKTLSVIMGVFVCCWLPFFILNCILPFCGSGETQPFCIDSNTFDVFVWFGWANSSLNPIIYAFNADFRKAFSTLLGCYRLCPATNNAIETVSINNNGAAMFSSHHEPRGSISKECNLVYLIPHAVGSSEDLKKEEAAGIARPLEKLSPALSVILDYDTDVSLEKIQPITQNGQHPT

COc1ccc(-c2nc(N)nc3c2CCCC3C)cc1 (racemic)
inhibition (INH) [1]: Not Active
Tmax [2]: 30 min
AUClast [3]: 1646.9 ng·h/mL
inhibition [4]: inactive
half-life [5]: 114 min
Activity (Mus musculus [6]): Tde
Drug uptake [7]: 20.8 nM
Cmax [8]: 323 ng/g
Activity (Mus musculus [9]): 2.6 g
Activity (Mus musculus [10]): inactive
Vd/F [11]: 28.3 L/kg
Activity (Mus musculus [12]): inactive
Activity (Mus musculus [13]): 0.8 g
INH [14]: > 10 µM
Activity (Mus musculus [15]): Active
Activity [16]: inactive
Tmax [17]: 30 min
Activity (Mus musculus [18]): inactive
AUC(0-t) [19]: 1920 ng·h/mL
inhibition [20]: inactive
Cmax [21]: 3333.3 ng/mL
